According to ChEMBL document CHEMBL1145542, “Discovery of a new class of potent, selective, and orally bioavailable CRTH2 (DP2) receptor antagonists for the treatment of allergic inflammatory diseases” (J Med Chem, 2008):
pIC50, pKi: −log10 of the molar value. One block for each compound: values may come before it. The source made the active and inactive calls. The rule behind the calls is not given here.

Legend:
[1] = molecular target: T1, Prostaglandin D2 receptor 2 (Homo sapiens, UniProt Q9Y5Y4); assay: Displacement of [3H]PGD2 from human CRTH2 receptor expressed in CHO cells; format: cell-based
T1 sequence (Q9Y5Y4 whole entry): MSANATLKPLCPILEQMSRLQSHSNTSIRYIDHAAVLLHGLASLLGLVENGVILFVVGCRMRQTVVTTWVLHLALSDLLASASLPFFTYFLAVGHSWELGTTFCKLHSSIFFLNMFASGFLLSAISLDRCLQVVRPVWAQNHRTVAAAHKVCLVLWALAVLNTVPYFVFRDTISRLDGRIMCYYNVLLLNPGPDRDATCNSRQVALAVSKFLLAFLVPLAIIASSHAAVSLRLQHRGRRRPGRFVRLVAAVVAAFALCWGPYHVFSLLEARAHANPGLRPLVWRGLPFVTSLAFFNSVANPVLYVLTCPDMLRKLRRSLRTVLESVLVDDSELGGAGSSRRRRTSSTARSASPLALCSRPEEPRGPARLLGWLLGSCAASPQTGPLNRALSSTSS
In short: (§1)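 Scintillation proximity competition assay: 2–5 µg human or mouse CRTH2 membranes (nitrogen-cavitation, differential centrifugation) with WGA-SPA beads and 1.5 nM [3H]PGD2 in 10 mM HEPES/KOH pH 7.4, 10 mM MnCl2, protease inhibitors, 1% Me2SO, 90 min shaking at room temperature. Nonspecific binding with 1 µM PGD2. Ki by Cheng–Prusoff, mean of ≥3 independent experiments.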

[2] = molecular target: T2, Prostaglandin D2 receptor 2 (Mus musculus, UniProt Q9Z2J6); assay: Displacement of [3H]PGD2 from mouse CRTH2 receptor expressed in HEK293 cells; format: cell-based; in short: as §1
T2 sequence (Q9Z2J6 whole entry): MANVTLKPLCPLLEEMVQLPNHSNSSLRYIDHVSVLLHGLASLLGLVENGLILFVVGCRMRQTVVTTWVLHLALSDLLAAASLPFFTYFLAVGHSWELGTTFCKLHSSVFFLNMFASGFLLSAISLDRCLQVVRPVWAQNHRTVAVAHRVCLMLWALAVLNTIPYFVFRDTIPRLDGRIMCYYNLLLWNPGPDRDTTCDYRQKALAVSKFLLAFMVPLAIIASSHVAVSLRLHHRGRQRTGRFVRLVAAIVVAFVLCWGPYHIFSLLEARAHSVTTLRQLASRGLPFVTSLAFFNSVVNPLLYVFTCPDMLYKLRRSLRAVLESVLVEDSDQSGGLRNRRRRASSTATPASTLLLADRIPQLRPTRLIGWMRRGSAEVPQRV

[3] = molecular target: T1, Prostaglandin D2 receptor 2; assay: Antagonist activity at human CRTH2 receptor expressed in CHO cell membrane by [35S]GTP-gamma-S binding assay; format: functional, cell membranes
In short: (§2)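 [35S]GTPγS binding at 30 °C on 10 µg human CRTH2 membranes in 20 mM HEPES/KOH pH 7.4, 10 mM MgCl2, 10 µg/mL saponin, 3 µM GDP, 150 mM NaCl, 2% Me2SO. PGD2 preincubation 10 min (antagonist mode: 80 nM PGD2), then 0.15 nM [35S]GTPγS for 30 min. Nonspecific binding with 10 µM GTPγS; stopped by centrifugation, scintillation counting.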

[4] = Intrinsic clearance per mg of protein in human liver microsomes at 3 uM; format: ADME, Microsome
In short: (§3)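 Rat or human liver microsomes (0.5 mg/mL final) in 0.1 M phosphate pH 7.4 with 3 µM compound (1% DMSO), preincubated at 37 °C, started with 1 mM NADPH. Quenched with cold acetonitrile at 0, 15, 30, 45 min; LC/MS-MS of compound disappearance gives intrinsic clearance.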

[5] = Intrinsic clearance per mg of protein in rat liver microsomes at 3 uM; format: ADME, Microsome; in short: as §3
[6] = Lipophilicity, log D of the compound; format: physicochemical; conditions: octanol/water
[7] = molecular target: T3, Prostaglandin D2 receptor (Homo sapiens, UniProt Q13258); assay: Inhibition of prostaglandin D2 receptor
T3 sequence (Q13258 whole entry): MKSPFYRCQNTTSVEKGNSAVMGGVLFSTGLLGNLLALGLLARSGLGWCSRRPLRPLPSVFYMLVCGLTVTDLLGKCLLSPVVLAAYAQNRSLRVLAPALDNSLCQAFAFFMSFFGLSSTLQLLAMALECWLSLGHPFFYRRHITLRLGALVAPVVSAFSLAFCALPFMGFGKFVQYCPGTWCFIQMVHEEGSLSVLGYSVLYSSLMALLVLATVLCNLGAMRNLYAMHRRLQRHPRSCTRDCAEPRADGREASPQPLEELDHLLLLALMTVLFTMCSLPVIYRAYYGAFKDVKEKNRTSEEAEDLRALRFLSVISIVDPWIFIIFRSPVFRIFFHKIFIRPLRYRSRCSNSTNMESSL

[8] = molecular target: Prostaglandin E2 receptor EP2 subtype (Homo sapiens, UniProt P43116); assay: Inhibition of prostanoid EP2 receptor
[9] = Inhibition of prostanoid EP3 receptor
[10] = Inhibition of prostanoid EP4 receptor
[11] = Inhibition of prostanoid FP receptor
[12] = Apparent permeability across human Caco-2 cell membrane at 10 uM; format: ADME, cell-based
In short: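 Caco-2 monolayers grown 21 days on Transwell filters; TEER above 800 ohm·cm² required. 10 µM test compound in HBSS added apically (A to B) or basolaterally (B to A), 2 h at 37 °C. Both compartments sampled, analysed by LC/MS-MS.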

[13] = AUC (0 to last t) in rat at 1 mg/kg, iv; format: ADME, organism-based; parameters: time 0 - last, dose 1 mg/kg, route intravenous; conditions: plasma
In short: (§4)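 Male Sprague–Dawley or Janvier rats, three per route, dosed by oral gavage or iv bolus. Serial blood drawn through an indwelling carotid catheter up to 24 h post dose. Plasma pooled by time point, analysed by LC-MS/MS; non-compartmental analysis.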

[14] = AUC (0 to last t) in rat at 5 mg/kg, po; format: ADME, organism-based; parameters: time 0 - last, dose 5 mg/kg, route oral; conditions: plasma; in short: as §4
[15] = Oral bioavailability in rat at 5 mg/kg; format: ADME, organism-based; conditions: in vivo; in short: as §4
[16] = Cmax in rat at 1 mg/kg, iv; format: ADME, organism-based; parameters: dose 1 mg/kg, route intravenous; conditions: in vivo; in short: as §4
[17] = Cmax in rat at 5 mg/kg, po; format: ADME, organism-based; parameters: dose 5 mg/kg, route oral; conditions: in vivo; in short: as §4
[18] = Tmax in rat at 1 mg/kg, iv; format: ADME, organism-based; parameters: dose 1 mg/kg, route intravenous; conditions: in vivo; in short: as §4
[19] = Tmax in rat at 5 mg/kg, po; format: ADME, organism-based; parameters: dose 5 mg/kg, route oral; conditions: in vivo; in short: as §4
[20] = Half life in rat at 1 mg/kg, iv; format: ADME, organism-based; parameters: dose 1 mg/kg, route intravenous; conditions: in vivo; in short: as §4
[21] = Clearance in rat at 1 mg/kg, iv; format: ADME, organism-based; parameters: dose 1 mg/kg, route intravenous; conditions: in vivo; in short: as §4
[22] = Volume of distribution at steady state in rat at 1 mg/kg, iv; format: ADME, organism-based; parameters: dose 1 mg/kg, route intravenous; conditions: in vivo, read-out: Vdss; in short: as §4
[23] = molecular target: T4, Prostaglandin D2 receptor 2 (Homo sapiens) (UniProt Q9Y5Y4); assay: Inverse agonistic activity at human CRTH2 receptor expressed in CHO cell membrane by [35S]GTP-gamma-S binding assay; format: functional, cell membranes; in short: as §2
T4 sequence (whole entry): T1 sequence (Q9Y5Y4 whole entry)

Chain of Prostaglandin E2 receptor EP2 subtype (P43116 whole entry): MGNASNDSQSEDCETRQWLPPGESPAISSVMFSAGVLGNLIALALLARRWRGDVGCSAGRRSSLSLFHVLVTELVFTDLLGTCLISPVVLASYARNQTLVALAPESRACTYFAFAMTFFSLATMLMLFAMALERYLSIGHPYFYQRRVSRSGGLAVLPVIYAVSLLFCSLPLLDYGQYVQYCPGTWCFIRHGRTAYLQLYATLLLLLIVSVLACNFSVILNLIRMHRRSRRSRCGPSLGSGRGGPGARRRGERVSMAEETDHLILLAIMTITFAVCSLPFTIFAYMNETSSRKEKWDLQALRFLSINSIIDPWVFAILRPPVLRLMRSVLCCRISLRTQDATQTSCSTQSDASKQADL

- pKi [1]: 7.64
- pKi [2]: 7.48
- pIC50 [3]: 6.97
- microsomal CLint at 3 µM [4]: 3 µL/min/mg
- microsomal CLint at 3 µM [5]: 8 µL/min/mg
- logD [6]: -0.4
- pIC50 [7]: < 4.52
- pIC50 [8]: < 4.52
- pIC50 [9]: < 4.52
- pIC50 [10]: < 4.52
- pIC50 [11]: < 4.52
Compound: O=C(O)CN1C(=O)[C@@]2(CC(=O)N(Cc3cccc(Cl)c3)C2=O)c2cc(Cl)ccc21

- pKi [1]: 8.42
- pIC50 [3]: 7.72
- Papp at 10 µM [12]: 2.1 ×10⁻⁶ cm/s
- logD [6]: -0.3
- AUC(0-t) [13]: 247 ng·h/mL
- AUC(0-t) [14]: 2.01 ng·h/mL
- bioavailability [15]: 0.2%
- Cmax [16]: 1970 ng/mL
- Cmax [17]: 6 ng/mL
- Tmax [18]: 0 h
- Tmax [19]: 15 min
- half-life [20]: 6 min
- clearance [21]: 66.7 mL/min/kg
- Vd [22]: 0.4 L/kg
Compound: Cc1noc(-c2ccccc2)c1CN1CC2(CC1=O)C(=O)N(CC(=O)O)c1ccc(Cl)cc12 (configuration not stated)

- pKi [1]: 5.81
- Activity [23]: Active
Compound: O=C1CC2(C(=O)N1Cc1ccccc1)C(=O)N(Cc1nnn[nH]1)c1ccc(Cl)cc12 (configuration not stated)
